Activity calls are given as the source filed them. The calls are words filed in the database; no cut-off is given here.
Legend:
[1] = target: Histone deacetylase (Homo sapiens) (UniProt Q13547+O15379+Q9UBN7+Q92769+Q9UQL6+Q8WUI4+Q9BY41+Q96DB2+P56524+Q9UKV0+Q969S8); test: Inhibition of HDAC in human HeLa nuclear extract up to 10000 uM preincubated with cells followed by flour de lys-green substrate addition measured after 1 hr by fluorescence assay
Histone deacetylase 1 = Histone deacetylase 1 (Homo sapiens, UniProt Q13547); test: Inhibition of recombinant human HDAC1 (482 residues) expressed in baculovirus infected insect cells preincubated with enzyme followed by flour de lys-green substrate addition measured after 1 hr by fluorescence assay
Histone deacetylase 1, sequence (Q13547 whole entry): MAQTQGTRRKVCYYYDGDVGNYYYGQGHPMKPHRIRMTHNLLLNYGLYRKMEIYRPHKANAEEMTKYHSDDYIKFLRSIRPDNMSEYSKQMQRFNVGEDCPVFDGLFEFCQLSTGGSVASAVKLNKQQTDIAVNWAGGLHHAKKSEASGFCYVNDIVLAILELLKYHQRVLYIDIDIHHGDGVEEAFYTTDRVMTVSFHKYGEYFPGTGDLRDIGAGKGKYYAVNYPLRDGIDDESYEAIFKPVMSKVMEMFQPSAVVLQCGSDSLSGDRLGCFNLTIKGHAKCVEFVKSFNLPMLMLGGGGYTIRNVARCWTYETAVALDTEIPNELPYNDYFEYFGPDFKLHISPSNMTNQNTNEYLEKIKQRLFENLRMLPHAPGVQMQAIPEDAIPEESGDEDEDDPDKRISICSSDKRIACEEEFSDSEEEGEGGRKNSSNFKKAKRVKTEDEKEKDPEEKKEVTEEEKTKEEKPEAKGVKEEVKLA

Histone deacetylase 2 = Histone deacetylase 2 (Homo sapiens, UniProt Q92769); test: Inhibition of recombinant human HDAC2 preincubated with enzyme followed by flour de lys-green substrate addition measured after 1 hr by fluorescence assay
Histone deacetylase 2, sequence (Q92769 whole entry): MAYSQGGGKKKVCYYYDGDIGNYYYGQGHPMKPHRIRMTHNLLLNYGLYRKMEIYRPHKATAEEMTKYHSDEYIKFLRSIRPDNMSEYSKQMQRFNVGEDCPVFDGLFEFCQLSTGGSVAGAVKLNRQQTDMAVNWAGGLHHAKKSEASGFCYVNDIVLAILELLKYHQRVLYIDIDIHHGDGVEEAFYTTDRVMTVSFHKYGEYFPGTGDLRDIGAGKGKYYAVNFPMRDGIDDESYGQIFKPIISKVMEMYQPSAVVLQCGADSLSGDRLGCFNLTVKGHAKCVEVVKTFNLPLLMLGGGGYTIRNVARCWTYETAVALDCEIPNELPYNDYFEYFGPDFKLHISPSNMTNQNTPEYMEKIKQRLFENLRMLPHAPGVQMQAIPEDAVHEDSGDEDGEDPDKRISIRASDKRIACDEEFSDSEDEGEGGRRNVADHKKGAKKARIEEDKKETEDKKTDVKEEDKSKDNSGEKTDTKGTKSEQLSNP

[2] = target: T1, Protein deacetylase HDAC6 (Homo sapiens, UniProt Q9UBN7); test: Inhibition of recombinant human His-tagged HDAC6 expressed in baculovirus infected insect cells preincubated with enzyme followed by flour de lys-green substrate addition measured after 1 hr by fluorescence assay
T1 sequence (Q9UBN7 whole entry): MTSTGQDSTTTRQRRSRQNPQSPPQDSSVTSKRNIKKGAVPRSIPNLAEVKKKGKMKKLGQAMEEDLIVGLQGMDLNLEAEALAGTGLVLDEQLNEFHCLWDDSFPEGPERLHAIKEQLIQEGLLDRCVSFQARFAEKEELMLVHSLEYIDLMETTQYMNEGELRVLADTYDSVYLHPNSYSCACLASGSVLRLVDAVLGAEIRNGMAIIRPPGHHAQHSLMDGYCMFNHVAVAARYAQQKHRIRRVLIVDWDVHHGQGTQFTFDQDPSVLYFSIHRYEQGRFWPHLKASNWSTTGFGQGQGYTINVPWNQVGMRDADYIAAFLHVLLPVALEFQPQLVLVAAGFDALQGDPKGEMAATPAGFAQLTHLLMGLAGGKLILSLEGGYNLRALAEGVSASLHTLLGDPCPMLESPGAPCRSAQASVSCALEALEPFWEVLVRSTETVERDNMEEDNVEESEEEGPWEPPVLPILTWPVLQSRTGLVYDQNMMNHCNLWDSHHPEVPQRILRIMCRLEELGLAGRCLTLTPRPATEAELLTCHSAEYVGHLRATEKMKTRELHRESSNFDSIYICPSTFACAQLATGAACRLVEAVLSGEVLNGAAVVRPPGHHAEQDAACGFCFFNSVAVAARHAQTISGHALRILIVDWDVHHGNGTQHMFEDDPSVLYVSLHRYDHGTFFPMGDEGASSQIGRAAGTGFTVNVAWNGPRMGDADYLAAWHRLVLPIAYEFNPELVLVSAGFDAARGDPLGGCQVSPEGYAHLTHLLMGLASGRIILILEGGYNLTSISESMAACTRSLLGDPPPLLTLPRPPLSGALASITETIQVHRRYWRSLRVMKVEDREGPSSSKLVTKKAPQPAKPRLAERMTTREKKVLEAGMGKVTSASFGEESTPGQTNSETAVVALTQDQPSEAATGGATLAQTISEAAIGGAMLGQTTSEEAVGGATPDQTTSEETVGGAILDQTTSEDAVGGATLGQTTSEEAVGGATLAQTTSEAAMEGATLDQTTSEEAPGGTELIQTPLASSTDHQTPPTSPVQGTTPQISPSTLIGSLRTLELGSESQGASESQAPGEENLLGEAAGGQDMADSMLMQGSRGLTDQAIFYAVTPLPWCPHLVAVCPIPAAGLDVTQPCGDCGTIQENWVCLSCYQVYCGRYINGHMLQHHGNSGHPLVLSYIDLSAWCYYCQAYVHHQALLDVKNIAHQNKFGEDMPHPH

Homo sapiens = species on record: Homo sapiens; test: Induction of DNA damage in human A375 cells assessed as increase in gammaH2AX level at 16 uM after 48 hrs by high throughput assay relative to control; type: cell-based
Summary of the method: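 A375 cells were exposed for 48 h at 8 and 16 µM. Histone H2AX phosphorylation (γH2AX, a double-strand-break marker) was detected with the EpiQuik In Situ DNA Damage Assay kit following the maker's protocol. Results are expressed as percent of the untreated control, as mean ± SD (n=3), with a t-test for significance.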

HepG2 = test: Antiproliferative activity against human HepG2 cells after 72 hrs by CCK8 assay; type: functional, cell-based; conditions: for IC50: HepG2, 72 h
Summary of the method: (§1)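 CCK-8 viability read-out on four human cancer lines (HepG2, A549, HCT116, A375) over a range of concentrations. IC50 is the concentration that reduces viability to 50%. Values are means of three experiments.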

A549 = test: Antiproliferative activity against human A549 cells after 72 hrs by CCK8 assay; type: functional, cell-based; conditions: for IC50: A549, 72 h; summary of the method: as §1
HCT-116 = test: Antiproliferative activity against human HCT116 cells after 72 hrs by CCK8 assay; type: functional, cell-based; conditions: for IC50: HCT-116, 72 h; summary of the method: as §1
A-375 [3] = test: Antiproliferative activity against human A375 cells after 72 hrs by CCK8 assay; type: functional, cell-based; conditions: for IC50: A-375, 72 h; summary of the method: as §1
A-375 [4] = test: Anticlonogenic activity against human A375 cells after 7 days by crystal violet staining based assay; type: functional, cell-based
A-375 [5] = test: Induction of apoptosis in human A375 cells assessed as live cells at 2 uM after 72 hrs by Annexin/propidium iodide staining based flow cytometry (reference value: 86.07%); type: functional
A-375 [6] = test: Induction of apoptosis in human A375 cells assessed as early apoptotic cells at 2 uM after 72 hrs by Annexin/propidium iodide staining based flow cytometry (reference value: 1.62%); type: functional
A-375 [7] = test: Induction of apoptosis in human A375 cells assessed as late apoptotic cells at 2 uM after 72 hrs by Annexin/propidium iodide staining based flow cytometry (reference value: 6.95%); type: functional
A-375 [8] = test: Induction of apoptosis in human A375 cells assessed as necrotic cells at 2 uM after 72 hrs by Annexin/propidium iodide staining based flow cytometry (reference value: 1.36%); type: functional
A-375 [9] = test: Induction of apoptosis in human A375 cells assessed as live cells at 8 uM after 72 hrs by Annexin/propidium iodide staining based flow cytometry (reference value: 86.07%); type: functional
A-375 [10] = test: Induction of apoptosis in human A375 cells assessed as early apoptotic cells at 8 uM after 72 hrs by Annexin/propidium iodide staining based flow cytometry (reference value: 1.62%); type: functional
A-375 [11] = test: Induction of apoptosis in human A375 cells assessed as late apoptotic cells at 8 uM after 72 hrs by Annexin/propidium iodide staining based flow cytometry (reference value: 6.95%); type: functional
A-375 [12] = test: Induction of apoptosis in human A375 cells assessed as necrotic cells at 8 uM after 72 hrs by Annexin/propidium iodide staining based flow cytometry (reference value: 1.36%); type: functional
A-375 [13] = test: Induction of apoptosis in human A375 cells assessed as live cells at 16 uM after 72 hrs by Annexin/propidium iodide staining based flow cytometry (reference value: 86.07%); type: functional
A-375 [14] = test: Induction of apoptosis in human A375 cells assessed as early apoptotic cells at 16 uM after 72 hrs by Annexin/propidium iodide staining based flow cytometry (reference value: 1.62%); type: functional
A-375 [15] = test: Induction of apoptosis in human A375 cells assessed as late apoptotic cells at 16 uM after 72 hrs by Annexin/propidium iodide staining based flow cytometry (reference value: 6.95%); type: functional
A-375 [16] = test: Induction of apoptosis in human A375 cells assessed as necrotic cells at 16 uM after 72 hrs by Annexin/propidium iodide staining based flow cytometry (reference value: 1.36%); type: functional
A-375 [17] = test: Induction of apoptosis in human A375 cells after 72 hrs by Annexin/propidium iodide staining based flow cytometry; type: functional, cell-based
A-375 [18] = test: Cell cycle arrest in human A375 cells assessed as accumulation at G0/G1 phase at 8 uM after 72 hrs by propidium iodide staining based flow cytometry (reference value: 83.6%); type: functional
A-375 [19] = test: Cell cycle arrest in human A375 cells assessed as accumulation at S phase at 8 uM after 72 hrs by propidium iodide staining based flow cytometry (reference value: 3.8%); type: functional
A-375 [20] = test: Cell cycle arrest in human A375 cells assessed as accumulation at G2/M phase at 8 uM after 72 hrs by propidium iodide staining based flow cytometry (reference value: 12.6%); type: functional
A-375 [21] = test: Anticlonogenic activity against human A375 cells at 2 to 16 uM after 7 days by crystal violet staining based assay; type: functional, cell-based

| SMILES | Activity (Homo sapiens) [%] | IC50 (HepG2) [µM] | IC50 (A549) [µM] | IC50 (HCT-116) [µM] | IC50 (A-375 [3]) [µM] | Activity (A-375 [5]) [%] | Activity (A-375 [6]) [%] | Activity (A-375 [7]) [%] | Activity (A-375 [8]) [%] | Activity (A-375 [9]) [%] | Activity (A-375 [10]) [%] | Activity (A-375 [11]) [%] | Activity (A-375 [12]) [%] | Activity (A-375 [13]) [%] | Activity (A-375 [14]) [%] | Activity (A-375 [15]) [%] | Activity (A-375 [16]) [%] | Activity (A-375 [18]) [%] | Activity (A-375 [19]) [%] | Activity (A-375 [20]) [%] | further results |
| --- | --- | --- | --- | --- | --- | --- | --- | --- | --- | --- | --- | --- | --- | --- | --- | --- | --- | --- | --- | --- | --- |
| O=C(CCCCCCC(=O)Nc1ccc(N(CCCl)CCCl)cc1)NO | 224 | 6.1 | 4.4 | 3.2 | 6.2 | 84.36 | 3.31 | 10.26 | 2.07 | 50.76 | 16.02 | 29.95 | 3.27 | 30.42 | 13.29 | 53.54 | 2.75 | 27.7 | 5.8 | 66.5 | inhibition [1]: Active; IC50 (Histone deacetylase 1): 0.27 µM; IC50 (Histone deacetylase 2): 0.24 µM; IC50 [2]: 0.62 µM; Activity (HepG2): Dose-dependent effect; Activity (A549): Dose-dependent effect; Activity (HCT-116): Dose-dependent effect; Activity (A-375 [3]): Dose-dependent effect; Activity (A-375 [4]): Dose-dependent effect; Activity (A-375 [17]): Dose-dependent effect |
| O=C(O)CCCc1ccc(N(CCCl)CCCl)cc1 [CHLORAMBUCIL] | 129 | 112 | 22.2 | 57.6 | 69.2 | 90.07 | 1.62 | 6.95 | 1.36 | 87.14 | 2.11 | 8.41 | 2.34 | 71.14 | 4.21 | 18.21 | 6.44 | 47 | 5.4 | 47.6 | Activity (A-375 [21]): Active |

— ChEMBL document CHEMBL4177566, “Rational design, synthesis and preliminary antitumor activity evaluation of a chlorambucil derivative with potent DNA/HDAC dual-targeting inhibitory activity” (Bioorg Med Chem Lett, 2017)
